Experimental data: PMC9926453 (Medicinal Chemistry Research, 2023)

How the values were obtained:
Type in all cases: cell-based
[1] = MTT cytotoxicity towards normal breast cells; settings: human, MCF-10A normal breast cells
[2] = system: normal MCF-10A breast cells; experiment: MTT cytotoxicity towards normal breast cells; settings: SI: IC50(MCF-10A)/IC50(MCF-7) or IC50(MCF-10A)/IC50(MDA-MB-231)
[3] = system: MCF-7 breast cancer cells; experiment: MTT antiproliferative assay, MCF-7; settings: Homo sapiens, MCF7, 24 h, read-out: Antiproliferative activity (IC50) MCF-7
Method in brief: (§1)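 Cells seeded at 2×10^3 per well and left 24 h to adhere, then exposed to test compound (0–100 µM, final) for 24 h at 37 °C. MTT added for 4 h, a second MTT addition followed by overnight incubation, and absorbance read at 540 nm. Growth compared with untreated cells; IC50 derived from dose-response curves.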

[4] = system: MDA-MB-231/ADR breast cancer cells; experiment: MTT antiproliferative assay, MDA-MB-231/ADR; settings: Homo sapiens, MDA-MB-231, 24 h, read-out: Antiproliferative activity (IC50) MDA-MB-231/ADR
Method in brief: (§2)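 Cells were seeded at 2×10^3 per well and left to adhere for 24 h. Test compound was then added at 0–100 µM final, and cells were incubated for 24 h at 37 °C. MTT was added for 4 h, […]. Absorbance was read at 540 nm and growth compared with untreated cells. IC50 was taken from a dose-response curve.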

[5] = system: MDA-MB-231 breast cancer cells; experiment: MTT antiproliferative assay, MDA-MB-231; settings: Homo sapiens, MDA-MB-231, 24 h, read-out: Antiproliferative activity (IC50) MDA-MB-231
Method in brief: as §2

[6] = system: MCF-7, MDA-MB-231, MCF-7/ADR and MDA-MB-231/ADR breast cancer cell lines; experiment: MTT antiproliferative assay, the four breast cancer cell lines taken together; settings: Homo sapiens, read-out: IC50 range over the four breast cancer cell lines
Method in brief: as §1

Row | SMILES | IC50 at 24 h [1] [µM] | Selectivity index (SI) [2] | IC50 [3] [µM] | IC50 [4] [µM] | IC50 [5] [µM] | IC50 [6] [µM]
1 | C[C@@H]1CC[C@H]2[C@@H](C)C(OC(=O)CCCN3C(=O)C(=O)c4ccccc43)O[C@@H]3O[C@@]4(C)CC[C@@H]1[C@]32OO4 (stereo partly drawn) [Hybrid 4a, (3R,5aS,6R,8aS,9R,12R,12aR)-3,6,9-trimethyldecahydro-12H-3,12-epoxy[1,2]dioxepino[4,3-i]isochromen-10-yl 4-(2,3-dioxoindolin-1-yl)butanoate] | > 100 | >7.33 | 13.6 | 49.6 | 14.9 | –
2 | C[C@H]1[C@@H](O)O[C@@H]2O[C@@]3(C)CC[C@H]4[C@H](C)CC[C@@H]1[C@@]24OO3 [DHA, Dihydroartemisinin, reference compound] | > 100 | >3.53 | 28.3 | 82.8 | 48.8 | 14.8 to 82.8
3 | CCON=C1C(=O)N(CCCC(=O)OC2O[C@@H]3O[C@@]4(C)CC[C@H]5[C@H](C)CC[C@@H]([C@H]2C)[C@@]35OO4)c2ccccc21 (stereo partly drawn) [Hybrid 5b, (3R,5aS,6R,8aS,9R,12R,12aR)-3,6,9-trimethyldecahydro-12H-3,12-epoxy[1,2]dioxepino[4,3-i]isochromen-10-yl 4-(3-(ethoxyimino)-2-oxoindolin-1-yl)butanoate] | > 100 | >78.74 | 1.27 | 26.8 | 15.1 | –
4 | C[C@@H]1CC[C@H]2[C@@H](C)C(OC(=O)CCCN3C(=O)C(=NOCc4ccccc4)c4ccccc43)O[C@@H]3O[C@@]4(C)CC[C@@H]1[C@]32OO4 (stereo partly drawn) [Hybrid 5c, (3R,5aS,6R,8aS,9R,12R,12aR)-3,6,9-trimethyldecahydro-12H-3,12-epoxy[1,2]dioxepino[4,3-i]isochromen-10-yl 4-(3-((benzyloxy)imino)-2-oxoindolin-1-yl)butanoate] | > 100 | – | > 100 | 3.95 | 2.39 | –
5 | COc1ccc2c(c1)C(=NOCc1ccccc1)C(=O)N2CCCC(=O)OC1O[C@@H]2O[C@@]3(C)CC[C@H]4[C@H](C)CC[C@@H]([C@H]1C)[C@@]24OO3 (stereo partly drawn) [Hybrid 5k, (3R,5aS,6R,8aS,9R,12R,12aR)-3,6,9-trimethyldecahydro-12H-3,12-epoxy[1,2]dioxepino[4,3-i]isochromen-10-yl 4-(3-((benzyloxy)imino)-5-methoxy-2-oxoindolin-1-yl)butanoate] | – | – | > 100 | > 100 | > 100 | –
6 | CCON=C1C(=O)N(CCCC(=O)OC2O[C@@H]3O[C@@]4(C)CC[C@H]5[C@H](C)CC[C@@H]([C@H]2C)[C@@]35OO4)c2ccc(C)cc21 (stereo partly drawn) [Hybrid 5g, (3R,5aS,6R,8aS,9R,12R,12aR)-3,6,9-trimethyldecahydro-12H-3,12-epoxy[1,2]dioxepino[4,3-i]isochromen-10-yl 4-(3-(ethoxyimino)-5-methyl-2-oxoindolin-1-yl)butanoate] | – | – | > 100 | > 100 | > 100 | –
7 | C[C@@H]1CC[C@H]2[C@@H](C)C(=O)O[C@@H]3O[C@@]4(C)CC[C@@H]1[C@]32OO4 [ART, Artemisinin, reference compound] | > 100 | – | > 100 | > 100 | > 100 | > 100
8 | CCON=C1C(=O)N(CCCC(=O)OC2O[C@@H]3O[C@@]4(C)CC[C@H]5[C@H](C)CC[C@@H]([C@H]2C)[C@@]35OO4)c2ccc(F)cc21 (stereo partly drawn) [Hybrid 5e, (3R,5aS,6R,8aS,9R,12R,12aR)-3,6,9-trimethyldecahydro-12H-3,12-epoxy[1,2]dioxepino[4,3-i]isochromen-10-yl 4-(3-(ethoxyimino)-5-fluoro-2-oxoindolin-1-yl)butanoate] | > 100 | >6.29 | 15.9 | > 100 | 8.12 | –
9 | CON=C1C(=O)N(CCCC(=O)OC2O[C@@H]3O[C@@]4(C)CC[C@H]5[C@H](C)CC[C@@H]([C@H]2C)[C@@]35OO4)c2ccccc21 (stereo partly drawn) [Hybrid 5a, (3R,5aS,6R,8aS,9R,12R,12aR)-3,6,9-trimethyldecahydro-12H-3,12-epoxy[1,2]dioxepino[4,3-i]isochromen-10-yl 4-(3-(methoxyimino)-2-oxoindolin-1-yl)butanoate] | > 100 | >5.23 | 19.1 | 52.2 | > 100 | –
10 | C[C@@H]1CC[C@H]2[C@@H](C)C(OC(=O)CCCN3C(=O)C(=O)c4cc(F)ccc43)O[C@@H]3O[C@@]4(C)CC[C@@H]1[C@]32OO4 (stereo partly drawn) [Hybrid 4b, (3R,5aS,6R,8aS,9R,12R,12aR)-3,6,9-trimethyldecahydro-12H-3,12-epoxy[1,2]dioxepino[4,3-i]isochromen-10-yl 4-(5-fluoro-2,3-dioxoindolin-1-yl)butanoate] | > 100 | >7.62 | 13.1 | > 100 | 50 | –
11 | CON=C1C(=O)N(CCCC(=O)OC2O[C@@H]3O[C@@]4(C)CC[C@H]5[C@H](C)CC[C@@H]([C@H]2C)[C@@]35OO4)c2ccc(OC)cc21 (stereo partly drawn) [Hybrid 5i, (3R,5aS,6R,8aS,9R,12R,12aR)-3,6,9-trimethyldecahydro-12H-3,12-epoxy[1,2]dioxepino[4,3-i]isochromen-10-yl 4-(5-methoxy-3-(methoxyimino)-2-oxoindolin-1-yl)butanoate] | – | – | > 100 | > 100 | > 100 | –
12 | CON=C1C(=O)N(CCCC(=O)OC2O[C@@H]3O[C@@]4(C)CC[C@H]5[C@H](C)CC[C@@H]([C@H]2C)[C@@]35OO4)c2ccc(F)cc21 (stereo partly drawn) [Hybrid 5d, (3R,5aS,6R,8aS,9R,12R,12aR)-3,6,9-trimethyldecahydro-12H-3,12-epoxy[1,2]dioxepino[4,3-i]isochromen-10-yl 4-(3-(methoxyimino)-5-fluoro-2-oxoindolin-1-yl)butanoate] | > 100 | – | 6.07 | > 100 | > 100 | –
13 | Cc1ccc2c(c1)C(=O)C(=O)N2CCCC(=O)OC1O[C@@H]2O[C@@]3(C)CC[C@H]4[C@H](C)CC[C@@H]([C@H]1C)[C@@]24OO3 (stereo partly drawn) [Hybrid 4c, (3R,5aS,6R,8aS,9R,12R,12aR)-3,6,9-trimethyldecahydro-12H-3,12-epoxy[1,2]dioxepino[4,3-i]isochromen-10-yl 4-(5-methyl-2,3-dioxoindolin-1-yl)butanoate] | – | – | > 100 | > 100 | 32.9 | –
14 | C[C@@H]1CC[C@H]2[C@@H](C)C(OC(=O)CCCN3C(=O)C(=NOCc4ccccc4)c4cc(F)ccc43)O[C@@H]3O[C@@]4(C)CC[C@@H]1[C@]32OO4 (stereo partly drawn) [Hybrid 5f, (3R,5aS,6R,8aS,9R,12R,12aR)-3,6,9-trimethyldecahydro-12H-3,12-epoxy[1,2]dioxepino[4,3-i]isochromen-10-yl 4-(3-((benzyloxy)imino)-5-fluoro-2-oxoindolin-1-yl)butanoate] | > 100 | >5.46 | 18.3 | > 100 | > 100 | –
15 | COc1cccc2c1C(=O)c1c(O)c3c(c(O)c1C2=O)C[C@@](O)(C(=O)CO)C[C@@H]3O[C@H]1C[C@H](N)[C@H](O)[C@H](C)O1 [ADR, Adriamycin, reference compound] | 68.8 | 3.64 | 18.9 | > 100 | 3.38 | –
16 | CCON=C1C(=O)N(CCCC(=O)OC2O[C@@H]3O[C@@]4(C)CC[C@H]5[C@H](C)CC[C@@H]([C@H]2C)[C@@]35OO4)c2ccc(OC)cc21 (stereo partly drawn) [Hybrid 5j, (3R,5aS,6R,8aS,9R,12R,12aR)-3,6,9-trimethyldecahydro-12H-3,12-epoxy[1,2]dioxepino[4,3-i]isochromen-10-yl 4-(3-(ethoxyimino)-5-methoxy-2-oxoindolin-1-yl)butanoate] | – | – | > 100 | > 100 | > 100 | –
17 | COc1ccc2c(c1)C(=O)C(=O)N2CCCC(=O)OC1O[C@@H]2O[C@@]3(C)CC[C@H]4[C@H](C)CC[C@@H]([C@H]1C)[C@@]24OO3 (stereo partly drawn) [Hybrid 4d, (3R,5aS,6R,8aS,9R,12R,12aR)-3,6,9-trimethyldecahydro-12H-3,12-epoxy[1,2]dioxepino[4,3-i]isochromen-10-yl 4-(5-methoxy-2,3-dioxoindolin-1-yl)butanoate] | > 100 | >5.52 | 18.1 | 20.1 | 15.1 | –
18 | Cc1ccc2c(c1)C(=NOCc1ccccc1)C(=O)N2CCCC(=O)OC1O[C@@H]2O[C@@]3(C)CC[C@H]4[C@H](C)CC[C@@H]([C@H]1C)[C@@]24OO3 (stereo partly drawn) [Hybrid 5h, (3R,5aS,6R,8aS,9R,12R,12aR)-3,6,9-trimethyldecahydro-12H-3,12-epoxy[1,2]dioxepino[4,3-i]isochromen-10-yl 4-(3-((benzyloxy)imino)-5-methyl-2-oxoindolin-1-yl)butanoate] | – | – | > 100 | > 100 | > 100 | –
